Assay results taken from ChEMBL document CHEMBL1764993, “Synthesis and biological evaluation of novel irreversible serine protease inhibitors using amino acid based sulfonyl fluorides as an electrophilic trap” (Bioorg Med Chem, 2011).
Calls of active or inactive are those of the source. No cut-off for these calls is given here.

Columns and labels:
[1] = Inhibition of chymotrypsin assessed as p-nitroaniline release at 20 uM measured at every 6 mins for 15 mins using Bz-L-Tyr-pNA as a substrate
How it was run: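 kinact: chymotrypsin mixed with inhibitor in sodium phosphate 0.05 M pH 7.0; aliquots moved into Bz-L-Tyr-pNA wells at 0–5 min, then all read at 405 nm for 15 min. Final enzyme 0.5 µM, substrate 250 µM, inhibitor 20 µM. Residual activity plotted against preincubation time.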

[2] = Inhibition of chymotrypsin assessed as p-nitroaniline release measured for 15 mins using Bz-L-Tyr-pNA as a substrate by Dixon plot analysis
How it was run: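 Ki from Dixon plots: chymotrypsin (final 0.5 µM) in sodium phosphate 0.05 M pH 7.0 with Bz-L-Tyr-pNA at 0.15–0.25 mM and inhibitor at 7.81, 15.63 or 31.25 µM (final), no preincubation. p-Nitroaniline read directly at 405 nm for 15 min; DMSO controls; quadruplicate.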

Papain (Carica papaya) = biological target: T1, Papain (Carica papaya) (UniProt P00784); test: Inhibition of papaya papain assessed as p-nitroaniline release at 2.5 uM after 1 hr pre-inhibition using Bz-L-Tyr-pNA as a substrate by calorimetric assay
T1 sequence (whole entry): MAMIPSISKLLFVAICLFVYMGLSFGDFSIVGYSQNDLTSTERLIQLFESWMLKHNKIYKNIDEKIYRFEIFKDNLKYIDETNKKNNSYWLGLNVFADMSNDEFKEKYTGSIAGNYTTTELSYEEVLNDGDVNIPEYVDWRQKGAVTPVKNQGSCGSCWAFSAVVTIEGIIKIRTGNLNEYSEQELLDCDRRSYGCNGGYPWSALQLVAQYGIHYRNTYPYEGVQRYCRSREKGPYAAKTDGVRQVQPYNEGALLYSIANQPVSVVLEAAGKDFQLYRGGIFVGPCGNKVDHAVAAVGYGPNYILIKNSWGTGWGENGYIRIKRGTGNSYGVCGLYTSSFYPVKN

[3] = Inhibition of chymotrypsin assessed as p-nitroaniline release after 30 mins pre-incubated with compound for 1 hr before addition of Bz-L-Tyr-pNA as a substrate by calorimetric assay
How it was run: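 Chymotrypsin (commercial, used as received) pre-incubated 1 h with inhibitor in DMSO in sodium phosphate 0.05 M pH 7.0; aliquot then added to Bz-L-Tyr-pNA. Final: enzyme 1.0 µM, substrate 0.25 mM; DMSO controls. p-Nitroaniline release read at 405 nm for 30 min at rt to give residual activity. Triplicate or quadruplicate.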

Structure (SMILES)	Kinact [1] [min⁻¹]	Ki ([2]; read-out: Ki) [µM]	Activity (Papain (Carica papaya))	Activity [3]	Ki [2]
O=S(=O)(F)Cc1ccccc1 [PHENYLMETHYLSULFONYLFLUORIDE]	0.32	13			
CC(C)C[C@@H](CS(=O)(=O)F)NC(=O)OCc1ccccc1			Active	Active	
CC(C)[C@@H](CS(=O)(=O)F)NC(=O)OCC1c2ccccc2-c2ccccc21				Active	
O=C(NCCS(=O)(=O)F)OCc1ccccc1			Active	Active	
O=C(N[C@@H](Cc1ccccc1)CS(=O)(=O)F)OCc1ccccc1			Active	Active	
C[C@@H](CS(=O)(=O)F)NC(=O)OCc1ccccc1			Active	Active	Not Active
